Consider twelve compounds from ChEMBL document CHEMBL3286182, “4-aminoquinolone piperidine amides: noncovalent inhibitors of DprE1 with long residence time and potent antimycobacterial activity” (J Med Chem, 2014).

Values after ≈ are worked out from the molar mass of the structure shown. Active and inactive are the calls of the source. The rule behind the calls is not given here.

The term MIC denotes the lowest concentration found to suppress growth. A low value points to inhibition by little substance. One may read the IC50 as the point on the concentration scale where inhibition reaches its midpoint.

Assay [1] concerns Mycobacterium tuberculosis. Description: Antimycobacterial activity against Mycobacterium tuberculosis over expressing DprE1 after 5 days by standard microdilution method. The class given is functional. The conditions noted are these: 120 h. Background: In broth dilution the organism is exposed to a series of concentrations in liquid medium.
In assay [2] the test system is Mycobacterium tuberculosis. Nature of the assay: Antimycobacterial activity against Mycobacterium tuberculosis H37Rv after 5 days by standard microdilution method. The format is functional. The conditions noted are these: 120 h.
The test system of assay [3] is Mycobacterium tuberculosis. Description: Antimycobacterial activity against Mycobacterium tuberculosis over expressing InhA after 5 days by standard microdilution method. The format is functional. The conditions noted are these: 120 h.
Assay [4] relates to Mycobacterium tuberculosis. Description: Antimycobacterial activity against Mycobacterium tuberculosis over expressing PimA after 5 days by standard microdilution method. The class given is functional. The settings on record: 120 h.
Assay [5] concerns Mycobacterium tuberculosis. Description: Antimycobacterial activity against Mycobacterium tuberculosis over expressing TopA after 5 days by standard microdilution method. The class given is functional. The conditions noted are these: 120 h.
Assay [6] relates to Escherichia coli. Description: Antimicrobial activity against Escherichia coli ARC524 at 100 uM. The format is functional, organism-based. The gist of the method:
(§1)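 Nonmycobacterial panel of Candida albicans, Gram-negative and Gram-positive pathogens.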

Assay [7] deals with Mycolicibacterium smegmatis. Description: Antimicrobial activity against Mycobacterium smegmatis ATCC 607 at 100 uM. The format is functional, organism-based.
A further assay deals with Klebsiella pneumoniae. Nature of the assay: Antimicrobial activity against Klebsiella pneumoniae ARC1865 at 100 uM. The format is functional, organism-based. Put shortly: as §1
For assay [8], the system named is Pseudomonas aeruginosa. Nature of the assay: Antimicrobial activity against Pseudomonas aeruginosa ARC546 at 100 uM. The format is functional, organism-based. The gist of the method:
as §1

Another assay has as its system Staphylococcus aureus. Nature of the assay: Antimicrobial activity against Staphylococcus aureus ARC517 at 100 uM. The format is functional, organism-based. Put shortly:
as §1

For assay [9], the system named is Escherichia coli. Nature of the assay: Antimicrobial activity against Escherichia coli ARC523 at 100 uM. The format is functional, organism-based. The gist of the method: as §1
In assay [10] the test system is Mycobacterium tuberculosis. Nature of the assay: Antimycobacterial activity against Mycobacterium tuberculosis H37Rv under hypoxic condition after 6 days by resazurin assay. The class given is functional.
The test system of the next assay is Streptococcus pneumoniae. Description: Antimicrobial activity against Streptococcus pneumoniae ARC548 at 100 uM. The class given is functional, organism-based. The gist of the method: as §1
The subject of assay [11] is Pseudomonas aeruginosa. Nature of the assay: Antimicrobial activity against Pseudomonas aeruginosa ARC545 at 100 uM. The format is functional, organism-based. Put shortly:
as §1

Assay [12] has as its system Haemophilus influenzae. Nature of the assay: Antimicrobial activity against Haemophilus influenzae ARC158 at 100 uM. The class given is functional, organism-based. Put shortly: as §1
In assay [13] the test system is Mycolicibacterium smegmatis. Nature of the assay: Antimicrobial activity against Mycobacterium smegmatis mc2155 at 100 uM. The settings on record: str. MC2 155. The class given is functional, organism-based.
In assay [14] the test system is Haemophilus influenzae. Description: Antimicrobial activity against Haemophilus influenzae ARC446 at 100 uM. The class given is functional, organism-based. The gist of the method:
as §1

The nature of assay [15]: Inhibition of Mycobacterium smegmatis recombinant DprE1 using farnesylphosphoryl-beta-D-ribofuranose as substrate assessed as conversion of amplex red to resorufin after 30 mins. Further details: species or system Mycolicibacterium smegmatis. Put shortly: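 Msm DprE1 (thioredoxin-6His fusion of Msm Rv3790) at 75 nM, preincubated 30 min with 10 μM FAD. Buffer: 50 mM glycylglycine pH 8.5, 200 mM potassium glutamate, 0.002% Brij-35, 2% DMSO, 25 °C. Started with 300 μM farnesylphosphoryl-β-D-ribofuranose, 0.01 mg/mL HRP and 50 μM Amplex Red.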

The subject of the next assay is Candida albicans. Nature of the assay: Antimicrobial activity against Candida albicans ARC527 at 100 uM. The class given is functional, organism-based. The gist of the method: as §1
Assay [16] deals with Mycolicibacterium smegmatis. Nature of the assay: Ratio of IC50 for Mycobacterium smegmatis DprE1 Y321H mutant to IC50 for Mycobacterium smegmatis recombinant wild type DprE1. The gist of the method:
(§2)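 Recombinant M. smegmatis DprE1 (thioredoxin-6His fusion), wild type or Y321H, 75 nM. Enzyme was preincubated 30 min in FAD assay mix: 50 mM glycylglycine pH 8.5, 200 mM potassium glutamate, 10 μM FAD, 0.002% Brij-35, 2% DMSO. Reaction was started with 300 μM farnesylphosphoryl-β-D-ribofuranose, 0.01 mg/mL HRP and 50 μM amplex red at 25 °C.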

Assay [17] can be described thus: Inhibition of Mycobacterium smegmatis DprE1 Y321H mutant using farnesylphosphoryl-beta-D-ribofuranose as substrate assessed as conversion of amplex red to resorufin after 30 mins. Details: species or system Mycolicibacterium smegmatis. Put shortly:
as §2

Take `NNC(=O)c1ccncc1` [ISONIAZID]: the MIC in [1] is 0.22 µM (≈ 0.0302 µg/mL); in assay [2] it was 0.45 µM (≈ 0.0617 µg/mL); in [3], greater than 7.25 µM; in assay [4], 0.22 µM (≈ 0.0302 µg/mL); in assay [5], 0.45 µM (≈ 0.0617 µg/mL).

On to `CO[C@H]1/C=C/O[C@@]2(C)Oc3c(C)c(O)c4c(O)c(c(/C=N/N5CCN(C)CC5)c(O)c4c3C2=O)NC(=O)/C(C)=C\C=C\[C@H](C)[C@H](O)[C@@H](C)[C@@H](O)[C@@H](C)[C@H](OC(C)=O)[C@@H]1C` [RIFAMPIN], for which the MIC was 0.01 µM (≈ 0.00823 µg/mL) in assay [1]; 0.01 µM (≈ 0.00823 µg/mL) in assay [2]; 0.01 µM (≈ 0.00823 µg/mL) in assay [3]; 0.004 µM (≈ 0.00329 µg/mL) in assay [4]; 0.03 µM (≈ 0.0247 µg/mL) in [5].

Regarding `C[C@H]1COC2(CCN(c3nc(=O)c4cc(C(F)(F)F)cc([N+](=O)[O-])c4s3)CC2)O1` [BTZ-043], the MIC in assay [1] amounted to 12.5 µM (≈ 5.39 µg/mL); in assay [2], 0.003 µM (≈ 0.00129 µg/mL); in [3], 0.003 µM (≈ 0.00129 µg/mL); in assay [4], 0.003 µM (≈ 0.00129 µg/mL); in assay [5], 0.012 µM (≈ 0.00518 µg/mL).

As to `COc1nc2ccc(Br)cc2cc1[C@@H](c1ccccc1)[C@@](O)(CCN(C)C)c1cccc2ccccc12` [BEDAQUILINE], the MIC in assay [1] came out at 1.6 µM (≈ 0.889 µg/mL); in assay [2] it was 0.78 µM (≈ 0.433 µg/mL); in [3] it was 1.6 µM (≈ 0.889 µg/mL); in [4], 0.8 µM (≈ 0.444 µg/mL); in [5] it was 0.8 µM (≈ 0.444 µg/mL).

With `CC(C)n1ncc(C(=O)N2CCC(Nc3cc(=O)[nH]c4ccccc34)CC2)c1Cl`, the outcome (in the assay on Escherichia coli [6]; in assay [7]; in the assay with Klebsiella pneumoniae; in the assay with Pseudomonas aeruginosa [8]; in the assay with Staphylococcus aureus; with Escherichia coli [9]) was inactive. The outcome (in assay [10]; in the assay with Streptococcus pneumoniae; in the assay on Pseudomonas aeruginosa [11]; in the assay on Haemophilus influenzae [12]; in [13]; in the assay on Haemophilus influenzae [14]) was inactive. Further, the outcome in the assay with Candida albicans was inactive. In addition, it took 100 µM (≈ 41.4 µg/mL) to inhibit growth in [2] (MIC). For the same compound, the IC50 in assay [15] was determined as 7000 nM.

With `Cn1ncc(C(=O)N2CCC(Nc3cc(=O)[nH]c4c(F)cccc34)CC2)c1Cl`, the result (with Escherichia coli [6]; in assay [7]; in the assay with Klebsiella pneumoniae; in the assay with Pseudomonas aeruginosa [8]; in the assay with Staphylococcus aureus; in the assay with Escherichia coli [9]) was inactive. The result (in assay [10]; in the assay with Streptococcus pneumoniae; in the assay with Pseudomonas aeruginosa [11]; with Haemophilus influenzae [12]; in assay [13]; with Haemophilus influenzae [14]) was inactive. In addition, the outcome in the assay on Candida albicans was inactive. In addition, the MIC in assay [2] came to 3.1 µM (≈ 1.25 µg/mL). The IC50 in assay [15] is 11 nM.

In the case of `COc1c(N2C[C@@H]3CCCN[C@@H]3C2)c(F)cc2c(=O)c(C(=O)O)cn(C3CC3)c12` [MOXIFLOXACIN], the values for the MIC in [1], in [3] and in assay [5] were 0.08 µM (≈ 0.0321 µg/mL), 0.16 µM (≈ 0.0642 µg/mL) and 0.31 µM (≈ 0.124 µg/mL), respectively.

As for `Cn1ncc(C(=O)N2CCC(Nc3cc(=O)n(C)c4cc(F)c(F)cc34)CC2)c1Cl`, the result (in the assay on Escherichia coli [6]; in assay [7]; with Klebsiella pneumoniae; in the assay on Pseudomonas aeruginosa [8]; with Staphylococcus aureus; in the assay on Escherichia coli [9]) was inactive. For the same compound, the outcome (in [10]; in the assay on Streptococcus pneumoniae; in the assay on Pseudomonas aeruginosa [11]; in the assay with Haemophilus influenzae [12]; in assay [13]; in the assay with Haemophilus influenzae [14]) was inactive. The result in the assay with Candida albicans was inactive. The compound also displayed an MIC in assay [2] of 3.1 µM (≈ 1.35 µg/mL). The IC50 in assay [15] worked out at 20 nM.

As to `CN(c1cc(=O)[nH]c2ccccc12)C1CCN(C(=O)c2cnn(C)c2Cl)CC1`, the outcome (in the assay on Escherichia coli [6]; in assay [7]; in the assay on Klebsiella pneumoniae; in the assay on Pseudomonas aeruginosa [8]; in the assay with Staphylococcus aureus; in the assay with Escherichia coli [9]) was inactive. Further, the result (in [10]; with Streptococcus pneumoniae; in the assay on Pseudomonas aeruginosa [11]; in the assay on Haemophilus influenzae [12]; in [13]; in the assay with Haemophilus influenzae [14]) was inactive. Further, the outcome in the assay with Candida albicans was inactive. In [2], this compound yielded an MIC greater than 250 µM. The IC50 in assay [15] turned out to be 18000 nM.

`Cc1c(C(=O)N2CCC(Nc3cc(=O)[nH]c4ccccc34)CC2)cnn1C`: the outcome (with Escherichia coli [6]; in assay [7]; with Klebsiella pneumoniae; in the assay on Pseudomonas aeruginosa [8]; in the assay with Staphylococcus aureus; with Escherichia coli [9]) was inactive. Besides, the result (in assay [10]; in the assay with Streptococcus pneumoniae; in the assay on Pseudomonas aeruginosa [11]; with Haemophilus influenzae [12]; in assay [13]; in the assay on Haemophilus influenzae [14]) was inactive. For the same compound, the result in the assay with Candida albicans was inactive. The compound also displayed an MIC in [2] of 6.2 µM (≈ 2.27 µg/mL). The IC50 in [15] was 210 nM.

Turning to `Cn1ncc(C(=O)N2CCC(Nc3cc(=O)[nH]c4cc(F)ccc34)CC2)c1Cl`, the outcome (in the assay with Escherichia coli [6]; in assay [7]; in the assay on Klebsiella pneumoniae; in the assay with Pseudomonas aeruginosa [8]; in the assay on Staphylococcus aureus; in the assay on Escherichia coli [9]) was inactive. In addition, the outcome (in assay [10]; in the assay with Streptococcus pneumoniae; in the assay on Pseudomonas aeruginosa [11]; in the assay with Haemophilus influenzae [12]; in [13]; with Haemophilus influenzae [14]) was inactive. Further, the outcome with Candida albicans was inactive. In assay [2], this compound yielded an MIC of 3.1 µM (≈ 1.25 µg/mL). Besides, the IC50 in assay [15] was 7 nM.

As to `C[C@H]1C[C@H](Nc2cc(=O)[nH]c3cc(F)c(F)cc23)CCN1C(=O)c1cnn(C)c1Cl`, the values for the MIC in [1] and in [2] were 12.5 µM (≈ 5.45 µg/mL) and 0.39 µM (≈ 0.17 µg/mL), respectively. Besides, in [16], the fold change (FC) is 47. The result in assay [10] was inactive. Moreover, the IC50 in [17] was determined as 1030 nM; in assay [15] it was 21 nM.
